{
  "source": "ChEMBL document CHEMBL6127135",
  "about": "“Generation of BT-Amide, a Bone-Targeted Pyk2 Inhibitor, Effective via Oral Administration, for the Prevention of Glucocorticoid-Induced Bone Loss” (J Med Chem, 2024)",
  "key": {"[1]": {"assay": "Toxicity in Glucocorticoid-induced C57BL/6 mouse bone loss model assessed as circulating organ toxicity in serum by measuring total bilirubin at 10 mg/kg/day, po treatment initiated 3 days prior to glucocorticoid challenge measured after 2 weeks", "assay_type": "organism-based", "settings": "in vivo, 408 h, time 17 day", "method_in_brief": "(§1)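 Same mouse regimen: 4-month-old female C57BL/6, gavage 10 mg/kg 5×/week, prednisolone 2.1 mg/kg/d or placebo pellets. At study end, blood collected after isoflurane sedation and euthanasia. 14-parameter Comprehensive Diagnostic Profile analyser panel on plasma. Untreated and vehicle mice served as controls. N = 9–10, mean ± SD.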"}, "[2]": {"assay": "Toxicity in Glucocorticoid-induced C57BL/6 mouse bone loss model assessed as circulating organ toxicity in serum by measuring amylase at 10 mg/kg/day, po treatment initiated 3 days prior to glucocorticoid challenge measured after 2 weeks", "assay_type": "organism-based", "settings": "in vivo, 408 h, time 17 day", "method_in_brief": "as §1"}, "[3]": {"assay": "Toxicity in Glucocorticoid-induced C57BL/6 mouse bone loss model assessed as circulating organ toxicity in serum by measuring calcium at 10 mg/kg/day, po treatment initiated 3 days prior to glucocorticoid challenge measured after 2 weeks", "assay_type": "organism-based", "settings": "in vivo, 408 h, time 17 day", "method_in_brief": "as §1"}, "[4]": {"assay": "Toxicity in Glucocorticoid-induced C57BL/6 mouse bone loss model assessed as circulating organ toxicity in serum by measuring […] at 10 mg/kg/day, po treatment initiated 3 days prior to glucocorticoid challenge measured after 2 weeks", "assay_type": "organism-based", "settings": "in vivo, 408 h, time 17 day", "method_in_brief": "as §1"}, "[5]": {"assay": "Toxicity in Glucocorticoid-induced C57BL/6 mouse bone loss model assessed as circulating organ toxicity in serum by measuring potassium at 10 mg/kg/day, po treatment initiated 3 days prior to glucocorticoid challenge measured after 2 weeks", "assay_type": "organism-based", "settings": "in vivo, 408 h, time 17 day", "method_in_brief": "as §1"}, "[6]": {"assay": "Toxicity in Glucocorticoid-induced C57BL/6 mouse bone loss model assessed as circulating organ toxicity in serum by measuring alkaline phosphatase at 10 mg/kg/day, po treatment initiated 3 days prior to glucocorticoid challenge measured after 2 weeks", "assay_type": "organism-based", "settings": "in vivo, 408 h, time 17 day", "method_in_brief": "as §1"}, "[7]": {"biological_target": "Protein-tyrosine kinase 2-beta (Homo sapiens, UniProt Q14289)", "sequence (Q14289 whole entry)": "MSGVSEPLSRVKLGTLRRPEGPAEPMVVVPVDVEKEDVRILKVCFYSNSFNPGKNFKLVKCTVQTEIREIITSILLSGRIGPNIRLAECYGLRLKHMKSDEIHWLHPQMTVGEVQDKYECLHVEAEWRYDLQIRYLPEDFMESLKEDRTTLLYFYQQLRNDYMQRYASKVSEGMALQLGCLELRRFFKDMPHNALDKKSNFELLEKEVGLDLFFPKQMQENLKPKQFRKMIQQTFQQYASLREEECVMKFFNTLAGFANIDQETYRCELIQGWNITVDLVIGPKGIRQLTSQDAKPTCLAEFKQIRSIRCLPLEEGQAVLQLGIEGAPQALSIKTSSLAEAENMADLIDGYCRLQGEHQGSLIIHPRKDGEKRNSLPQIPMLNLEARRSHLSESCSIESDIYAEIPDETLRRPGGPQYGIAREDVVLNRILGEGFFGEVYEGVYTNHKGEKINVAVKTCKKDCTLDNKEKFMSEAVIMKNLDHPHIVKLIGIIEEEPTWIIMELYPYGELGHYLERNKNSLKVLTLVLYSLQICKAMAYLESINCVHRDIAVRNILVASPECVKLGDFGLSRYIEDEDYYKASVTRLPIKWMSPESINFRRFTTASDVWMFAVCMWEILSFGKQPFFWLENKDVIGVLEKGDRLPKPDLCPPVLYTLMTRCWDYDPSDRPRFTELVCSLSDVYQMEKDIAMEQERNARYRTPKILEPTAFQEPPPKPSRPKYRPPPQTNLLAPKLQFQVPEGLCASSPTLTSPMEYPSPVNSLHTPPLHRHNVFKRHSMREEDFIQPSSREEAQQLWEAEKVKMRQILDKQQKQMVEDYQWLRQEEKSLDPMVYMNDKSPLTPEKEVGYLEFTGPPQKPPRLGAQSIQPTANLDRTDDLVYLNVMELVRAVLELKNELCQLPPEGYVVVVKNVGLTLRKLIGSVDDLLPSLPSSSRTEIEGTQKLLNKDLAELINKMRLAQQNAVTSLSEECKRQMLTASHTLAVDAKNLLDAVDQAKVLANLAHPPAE", "assay": "Inhibition of Pyk2 kinase (unknown origin) by bioluminescent ADP-Glo kinase assay", "method_in_brief": "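ADP-Glo luminescent read-out of ADP formation, run per kit instructions; inhibitors tested as 8-point half-log dilution series, 1 uM down to 0.316 nM. IC50 obtained by fitting dose–response curves with an [inhibitor] vs normalized response model; each compound tested at least 3 times.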"}, "[8]": {"assay": "Toxicity in Glucocorticoid-induced C57BL/6 mouse bone loss model assessed as adverse effect at 10 mg/kg/day, po treatment initiated 3 days prior to glucocorticoid challenge measured after 2 weeks", "assay_type": "organism-based", "settings": "in vivo, 408 h, time 17 day"}, "[9]": {"assay": "Toxicity in Glucocorticoid-induced C57BL/6 mouse bone loss model assessed as circulating organ toxicity in serum by measuring creatinine at 10 mg/kg/day, po treatment initiated 3 days prior to glucocorticoid challenge measured after 2 weeks", "assay_type": "organism-based", "settings": "in vivo, 408 h, time 17 day", "method_in_brief": "as §1"}, "[10]": {"assay": "Toxicity in Glucocorticoid-induced C57BL/6 mouse bone loss model assessed as circulating organ toxicity in serum by measuring glucose at 10 mg/kg/day, po treatment initiated 3 days prior to glucocorticoid challenge measured after 2 weeks", "assay_type": "organism-based", "settings": "in vivo, 408 h, time 17 day", "method_in_brief": "as §1"}, "[11]": {"assay": "Toxicity in Glucocorticoid-induced C57BL/6 mouse bone loss model assessed as circulating organ toxicity in serum by measuring sodium at 10 mg/kg/day, po treatment initiated 3 days prior to glucocorticoid challenge measured after 2 weeks", "assay_type": "organism-based", "settings": "in vivo, 408 h, time 17 day", "method_in_brief": "as §1"}, "Mus musculus": {"test_system": "Mus musculus", "assay": "In vivo inhibition of Glucocorticoid-induced bone loss in C57BL/6 mouse assessed as prevention of bone loss by measuring increase in bone mineral density at 10 mg/kg/day, po treatment initiated 3 days prior to glucocorticoid challenge measured after 2 weeks", "assay_type": "functional, organism-based", "settings": "time 17.0 day", "method_in_brief": "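Female C57BL/6 mice, 4 months old, randomized; oral gavage 10 mg/kg 5 times per week, starting 3 days before subcutaneous slow-release pellet (placebo or prednisolone 2.1 mg/kg/d). Total-body BMD (head and tail excluded) by DEXA after 2 weeks; analysis blinded. Two-way ANOVA with Tukey post hoc, N = 9–10.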"}, "[12]": {"assay": "Toxicity in Glucocorticoid-induced C57BL/6 mouse bone loss model assessed as circulating organ toxicity in serum by measuring blood urea nitrogen at 10 mg/kg/day, po treatment initiated 3 days prior to glucocorticoid challenge measured after 2 weeks", "assay_type": "organism-based", "settings": "in vivo, 408 h, time 17 day", "method_in_brief": "as §1"}, "[13]": {"assay": "Toxicity in Glucocorticoid-induced C57BL/6 mouse bone loss model assessed as circulating organ toxicity in serum by measuring Total protein at 10 mg/kg/day, po treatment initiated 3 days prior to glucocorticoid challenge measured after 2 weeks", "assay_type": "organism-based", "settings": "in vivo, 408 h, time 17 day", "method_in_brief": "as §1"}, "[14]": {"assay": "Toxicity in Glucocorticoid-induced C57BL/6 mouse bone loss model assessed as circulating organ toxicity in serum by measuring Albumin at 10 mg/kg/day, po treatment initiated 3 days prior to glucocorticoid challenge measured after 2 weeks", "assay_type": "organism-based", "settings": "in vivo, 408 h, time 17 day", "method_in_brief": "as §1"}, "[15]": {"assay": "Toxicity in Glucocorticoid-induced C57BL/6 mouse bone loss model assessed as circulating organ toxicity in serum by measuring phosphorus at 10 mg/kg/day, po treatment initiated 3 days prior to glucocorticoid challenge measured after 2 weeks", "assay_type": "organism-based", "settings": "in vivo, 408 h, time 17 day", "method_in_brief": "as §1"}, "[16]": {"assay": "Toxicity in Glucocorticoid-induced C57BL/6 mouse bone loss model assessed as adverse effect by measuring mouse with skin lesions at 10 mg/kg/day, po treatment initiated 3 days prior to glucocorticoid challenge measured after 2 weeks", "assay_type": "organism-based", "settings": "in vivo, 408 h, time 17 day", "method_in_brief": "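Female C57BL/6 mice, 4 months old; oral gavage 10 mg/kg 5 times per week from 3 days before placebo or prednisolone (2.1 mg/kg/d) pellet implantation. Mice scored for development of skin lesions during the study.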"}},
  "note": "Calls of active or inactive are those of the source. The rule behind the calls is not given here.",
  "data": [
    {"smiles": "CNC(=O)c1ccccc1Nc1nc(Nc2ccc(NC(=O)CCCCC(=O)NCCCC(O)(P(=O)(O)O)P(=O)(O)O)cc2OC)ncc1Cl", "values": [
      {"measurement": "Activity", "setting": "[1]", "value": "Non-Toxic"},
      {"measurement": "Activity", "setting": "[2]", "value": "Non-Toxic"},
      {"measurement": "Activity", "setting": "[3]", "value": "Non-Toxic"},
      {"measurement": "Activity", "setting": "[4]", "value": "Non-Toxic"},
      {"measurement": "Activity", "setting": "[5]", "value": "Non-Toxic"},
      {"measurement": "Activity", "setting": "[6]", "value": "Non-Toxic"},
      {"measurement": "IC50", "setting": "[7]", "value": 44.7, "unit": "nM"},
      {"measurement": "Activity", "setting": "[8]", "value": "Non-Toxic"},
      {"measurement": "Activity", "setting": "[9]", "value": "Non-Toxic"},
      {"measurement": "Activity", "setting": "[10]", "value": "Non-Toxic"},
      {"measurement": "Activity", "setting": "[11]", "value": "Non-Toxic"},
      {"measurement": "Activity", "setting": "Mus musculus", "value": "Active"},
      {"measurement": "Activity", "setting": "[12]", "value": "Non-Toxic"},
      {"measurement": "Activity", "setting": "[13]", "value": "Non-Toxic"},
      {"measurement": "Activity", "setting": "[14]", "value": "Non-Toxic"},
      {"measurement": "Activity", "setting": "[15]", "value": "Non-Toxic"}
    ]},
    {"smiles": "CNC(=O)c1ccccc1Nc1nc(Nc2ccc(N)cc2OC)ncc1Cl", "values": [
      {"measurement": "IC50", "setting": "[7]", "value": 43.5, "unit": "nM"}
    ]},
    {"smiles": "CNC(=O)c1ccccc1Nc1nc(Nc2ccc(OC(=O)CCCCC(=O)NCCCC(O)(P(=O)(O)O)P(=O)(O)O)cc2OC)ncc1Cl", "values": [
      {"measurement": "Activity", "setting": "[16]", "value": "Non-Toxic"},
      {"measurement": "Activity", "setting": "Mus musculus", "value": "inactive"}
    ]},
    {"smiles": "CNC(=O)c1ccccc1Nc1nc(Nc2ccc(N3CCC(O)CC3)cc2OC)ncc1Cl", "values": [
      {"measurement": "IC50", "setting": "[7]", "value": 101, "unit": "nM"}
    ]},
    {"smiles": "CNC(=O)c1ccccc1Nc1nc(Nc2ccc(N3CCOCC3)cc2OC)ncc1Cl", "values": [
      {"measurement": "Activity", "setting": "[16]", "value": 15, "unit": "%"},
      {"measurement": "IC50", "setting": "[7]", "value": 16.9, "unit": "nM"},
      {"measurement": "Activity", "setting": "Mus musculus", "value": "Active"}
    ]}
  ]
}
